# High-throughput results (PubChem)
# KCNQ1 inh = inhibitors of human KCNQ1 channel, primary screen, cell-based, thallium flux, high-throughput; B-score at 10 µM; hit rate 1.3% among 310,000; AID 2642, 2010; CHO-K1 KCNQ1, FluxOR thallium flux fluorescence; hits give high values;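 active = compounds whose thallium flux B-score, printed positive for inhibition, exceeds three library SD while starting fluorescence stays within three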;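 also: channel opened by potassium depolarization with thallium stimulus after 20 min compound exposure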
# Target sequence (P51787 whole entry, looked up): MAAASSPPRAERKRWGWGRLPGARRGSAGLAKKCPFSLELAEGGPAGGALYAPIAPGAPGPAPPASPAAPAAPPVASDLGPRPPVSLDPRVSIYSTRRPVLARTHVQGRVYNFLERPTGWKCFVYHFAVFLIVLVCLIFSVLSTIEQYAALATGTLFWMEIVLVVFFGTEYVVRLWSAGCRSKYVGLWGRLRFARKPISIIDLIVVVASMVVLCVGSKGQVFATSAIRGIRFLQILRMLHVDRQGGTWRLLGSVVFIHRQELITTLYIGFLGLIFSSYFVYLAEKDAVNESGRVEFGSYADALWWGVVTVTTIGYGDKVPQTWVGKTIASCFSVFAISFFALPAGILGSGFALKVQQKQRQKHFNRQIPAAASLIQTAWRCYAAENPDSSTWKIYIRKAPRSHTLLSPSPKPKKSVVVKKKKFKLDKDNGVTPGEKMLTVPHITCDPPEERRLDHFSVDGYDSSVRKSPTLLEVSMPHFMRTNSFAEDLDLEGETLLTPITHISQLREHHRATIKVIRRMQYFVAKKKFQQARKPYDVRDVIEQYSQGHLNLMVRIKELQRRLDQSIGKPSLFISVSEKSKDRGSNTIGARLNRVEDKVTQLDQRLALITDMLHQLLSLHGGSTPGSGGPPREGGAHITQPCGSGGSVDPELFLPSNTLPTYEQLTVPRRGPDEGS
# Kir21 inh = inhibitors of mouse Kir2.1 inward-rectifier potassium channel; HEK293-Kir2.1, FluxOR thallium flux fluorescence; hits give low values; B-score at 10 µM; hit rate 0.85% among 310,000;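 active = fluorescence ratio B-score at or below minus 3 SD of library scores, with starting-brightness B-score within 2 SD, cut at about -4.2 in these data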;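 also: channel flux triggered by added potassium and thallium sulfate stimulus; B-score of peak minus minimum fluorescence over baseline after thallium stimulus; more negative B-score means stronger Kir2.1 block with less thallium influx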
# KCNQ1 pot = potentiators or activators of KCNQ1 channel, primary screen, cell-based, thallium flux, high-throughput; hit rate 0.35% among 310,000; B-score at 10 µM; CHO-K1 KCNQ1, thallium flux FluxOR fluorescence; hits give high values; Potassium voltage-gated channel subfamily KQT member 1 (Homo sapiens), P51787;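 active = fluorescence ratio B-score, a plate-corrected score, at least three library SD, with initial intensity B-score within 5 SD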
#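 Test system: CHO-K1 cells stably expressing KCNQ1 / Medium: assay buffer / Also added: depolarizing K+/Tl+ stimulus, K2SO4 and Tl2SO4 each 12.5 mM in 5x stock / Incubation: 90 min dye loading and 20 min compound exposure, both at room temperature / Signal: thallium influx via FluxOR fluorescence, kinetic imaging / Evaluation: B score of baseline-normalized fluorescence ratio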
# KCNK9 inh = KCNK9 potassium channel inhibitors, primary screen, HEK293 cells, thallium flux; Potassium channel subfamily K member 9 (Homo sapiens), Q9NPC2; FluxOR thallium flux fluorescence; hits give low values; B-score at 10 µM; hit rate 1.2% among 310,000;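 active = ratio B-score over 3 SD below the library mean, with starting fluorescence within 5 SD of its mean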;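 also: negative B-score means less thallium flux so channel inhibition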
# KCNK3 block = human KCNK3 channel inhibitors, primary screen, CHO cells, FluxOR thallium flux, B-score; Potassium channel subfamily K member 3 (Homo sapiens), O14649; FluxOR fluorescence; hits give low values; B-score at 10 µM; hit rate 0.84% among 340,000;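 active = B-score under library mean minus 4 SD, starting fluorescence ratio at most library mean plus 5 SD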;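 also: more negative B-score means stronger inhibition of thallium flux through KCNK3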
# hERG rescue = hERG rescue from dofetilide block, primary screen, cell-based, CHO-hERG, FluxOR thallium flux, dofetilide IC70; activation (rescue from dofetilide block), less the hit threshold, % at 10 µM; Voltage-gated inwardly rectifying potassium channel KCNH2 (Homo sapiens), Q12809; AID 1511, 2009; hit rate 0.51% among 310,000; dofetilide IC70 present;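 active = activation above the mean of controls blocked by dofetilide plus 5 SD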;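 also: thallium influx through hERG after potassium depolarization seen as dye fluorescence rise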
# Numbers without * were called inactive; i = inactive; . = no result shown. Most compounds without a hit are left out; they make up all but 3.7% or so of the library.
SMILES,KCNQ1 inh,Kir21 inh,KCNQ1 pot,KCNK9 inh,KCNK3 block,hERG rescue
CN(Cc1ccccc1)C(=S)NC(=O)c1ccc(-c2ccccc2)cc1,i,-0.82,i,i,i,-2
CCc1cc2c(=O)n(CCCOC)c(SCC(=O)Nc3oc(C)c4c(C)n[nH]c(=O)c34)nc2s1,i,1.2,i,i,i,-16
O=c1[nH]c(CN2CCN(c3ncccn3)CC2)nc2c(Br)cc(Br)cc12,i,0.58,i,-7.5*,i,-16
CC[n+]1c(/C=C/Nc2ccccc2)oc2ccc(OC)cc21,i,-3.2,i,i,i,-14
COc1cccc(OC)c1C(=O)Nc1ccc2c(c1)N(S(=O)(=O)c1cccs1)CCC2,i,-0.33,i,i,i,-6
Cc1ccc(NC(=S)NCCC(c2ccccc2)c2ccccc2)c(C)c1,i,-1.8,i,i,i,-11
O=C1CC(NS(=O)(=O)c2ccc([N+](=O)[O-])cc2)CN1c1ccc(Cl)cc1 (centres undefined),i,1.6,i,i,i,-6
Cc1ccccc1OCC(=O)Nc1ccccc1N1CCOCC1,i,-7.9*,i,i,i,-13
COC(=O)CNC(c1ccccc1)c1cc(Br)ccc1NS(=O)(=O)c1ccccc1 (centres undefined),i,-0.06,i,-6.6*,i,-7
COc1ccc(CCNC(=O)CSc2nnc(Cc3cccn3C)n2C)cc1OC,i,0.57,i,i,i,-4
C=CCN(Cc1ccc(Cl)s1)C(=O)c1ccc(F)c(S(=O)(=O)N2CCOCC2)c1,.,.,.,.,i,.
CC(/C=N/n1c(-c2ccc(Cl)cc2)n[nH]c1=S)=C\c1ccco1,i,0.8,9*,i,i,3
Cc1ccccc1Nc1nc(-c2sc(NC(=O)c3ccc([N+](=O)[O-])cc3)nc2C)cs1,7*,1.5,i,i,.,-12
CN(c1ccc(O)cc1)S(=O)(=O)c1ccc2ccccc2c1,i,-5.9*,i,i,i,-12
CSc1ccc(CN2CCC(Oc3cccc(C(=O)N4CCCC4)c3)CC2)cc1,i,-4.6*,i,i,i,-8
COC(=O)CNC(c1ccccc1)c1cc(Br)ccc1NS(=O)(=O)c1ccc(C)cc1 (centres undefined),i,1.3,i,-7.4*,i,-13
O=[N+]([O-])c1ccc(O)c2ncccc12,i,-0.09,i,i,i,2
Cc1ccc2cc(/C=C3\N=C(c4ccccc4)OC3=O)c(N3CCOCC3)nc2c1,8*,-0.85,i,i,.,-36
COc1cc(-c2cc(C(=O)Nc3cccc(C(C)=O)c3)c3ccccc3n2)cc(OC)c1OC,i,-0.49,i,i,-11*,-15
O=C(NCCc1ccc(Cl)cc1)C1COc2ccccc2O1 (centres undefined),i,-4.7*,i,i,i,-3
CC(C)Oc1ccc(C(=O)Nc2cc(S(=O)(=O)N3CCOCC3)ccc2N2CCOCC2)cc1,.,.,.,.,i,.
CCCOc1cc(N(CC)CC)ccc1/C=C(/C#N)c1nc2ccc(C)cc2[nH]1,i,-2.4,i,-11*,i,-18
O=C(NCCc1ccccc1Cl)c1cc(COc2ccc(F)cc2F)on1,i,-1,i,i,i,-4
O=C(Nc1ccc2c(c1)CCC2)Nc1ccc(F)cc1F,i,0.79,i,i,i,-8
COc1ccc(C2=Nn3c(nnc3-c3ccco3)SC2)cc1OC,i,-0.43,i,i,i,-6
COC(=O)CNC(c1ccccc1)c1cc(Br)ccc1N (centres undefined),i,-0.55,i,i,i,-3
Cc1nn(-c2ccccc2)nc1C(=O)Oc1cc(C(F)(F)F)nn1-c1ccccc1,i,-0.1,i,i,i,-1
COc1ccc(NC(=O)/C(Cl)=C(/Cl)S(=O)(=O)Cc2ccccc2)cn1,i,-5*,i,i,i,-19
Cc1cccnc1NCc1ccc(O)c2ncccc12,i,1.6,i,i,i,6.8*
